Hits are enriched below; roughly 2.1% of the tested compounds scored in any of these assays.
MEKK2mut PB1 HTS: MEK5 binding signal on mutant MEKK2 PB1, primary screen, biochemical, multiplex bead flow cytometry, Alexa488-MEK5 | Alexa488-MEK5 binding to MEKK2 mutant | percent response, % at 10 µM | 290,000 tested, 0.35% active | AID 1530, 2009; in the data active = percent response above about 24%, passing the limit was not always enough
MEKK3 PB1 HTS: modulators of MEKK3-MEK5 PB1 binding, primary screen, biochemical, wildtype MEKK3, multiplex bead flow cytometry, Alexa488-MEK5. Mitogen-activated protein kinase kinase kinase 3 (Homo sapiens), Q99759. bead-based flow cytometry, Alexa488-MEK5 binding to MEKK3; actives lie on both sides; 0 = blocked by unlabeled MEK5, 100 = vehicle. binding response (% of control), % at 10 µM. 290,000 tested, 1.4% active. AID 1529, 2009;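 active = binding response more than 3 SD above or below the average of its plate-row segment, actives on both sides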;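 also: Alexa488 bead fluorescence after subtracting the streptavidin-only scavenger bead signal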
STK33 inh: inhibitors of purified STK33 kinase, primary screen, biochemical, ADP-Glo luminescence, homogeneous, cell-free. Serine/threonine-protein kinase 33 (Homo sapiens), Q9BYT3. MBP phosphorylation. inhibition, % at 10 µM. 320,000 tested, 0.073% active. AID 2661, 2010;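 active = inhibition at or above 25%, using the most active replicate where run in duplicate; inactive = inhibition below 25%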
Target sequence (Q9BYT3 whole entry, looked up): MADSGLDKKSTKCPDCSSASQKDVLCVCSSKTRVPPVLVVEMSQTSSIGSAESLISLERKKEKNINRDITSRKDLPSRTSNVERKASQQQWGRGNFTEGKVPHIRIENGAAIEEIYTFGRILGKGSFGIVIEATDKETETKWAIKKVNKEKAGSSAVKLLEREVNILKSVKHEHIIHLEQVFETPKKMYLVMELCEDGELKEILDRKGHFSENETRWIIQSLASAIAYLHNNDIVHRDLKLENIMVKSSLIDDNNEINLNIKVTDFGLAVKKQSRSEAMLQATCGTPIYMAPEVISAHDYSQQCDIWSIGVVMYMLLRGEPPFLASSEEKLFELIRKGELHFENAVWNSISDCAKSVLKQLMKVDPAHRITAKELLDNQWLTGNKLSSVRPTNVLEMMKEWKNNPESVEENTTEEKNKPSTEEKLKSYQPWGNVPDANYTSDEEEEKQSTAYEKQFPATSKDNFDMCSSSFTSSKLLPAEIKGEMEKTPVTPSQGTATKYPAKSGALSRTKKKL
GSK3A inh: blockers of GSK3A enzyme activity – biochemical, luminescence, cell-free homogeneous, HTS, primary screen. Glycogen synthase kinase-3 alpha (Homo sapiens), P49840. GSK-3 alpha kinase, ADP-Glo luminescence, 60 min. inhibition, % at 10 µM. 320,000 tested, 0.1% active. AID 2650, 2010;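 active = more than half of replicates show inhibition above 20%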;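 also: GST-tagged GSK-3 alpha with peptide substrate and 25 µM ATP; 0% = DMSO neutral wells and 100% = GW8510 positive control wells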
MEKK2 WT-MEK5: modulators of MEK5 binding to wildtype MEKK2, primary screen, biochemical, multiplex bead flow cytometry, Alexa488-MEK5; Mitogen-activated protein kinase kinase kinase 2 (Homo sapiens), Q9Y2U5; Alexa488-MEK5 binding to MEKK2 WT; actives lie on both sides; binding response (% of control), % at 10 µM; 290,000 tested, 1.1% active; in the data active = binding response below about 67% or above about 130%
GSK3beta inhib: human GSK3beta kinase inhibitors, primary screen, biochemical, cell-free homogeneous, HTS; Glycogen synthase kinase-3 beta (Homo sapiens), P49841; GST-GSK3beta kinase, ADP-Glo luminescence, 60 min; hits give low values; activity score (negative = inhibition), % at 10 µM; 300,000 tested, 0.038% active; AID 2097, 2009;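 active = more than half of replicate wells score below -50%, meaning over 50% inhibition versus plate controls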;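 also: 0% = median DMSO wells and -100% = median GW8510 positive control wells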
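Test system – GST-tagged human GSK3beta kinase, cell-free · Incubation – 60 min enzyme reaction, room temperature · Signal – ADP-Glo luminescence · Also added – peptide substrate and ATP at 25 µM · Controls – DMSO neutral wells and GW8510 at 20 µM as positive · Buffer or medium – Tris/MgCl2 kinase buffer · Measure – Luminescence-derived activity versus plate DMSO and GW8510 wells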
MEKK2wt confirm: modulators of MEK5 binding to wildtype MEKK2, confirmation, biochemical, single concentration, multiplex bead flow cytometry. shares compounds with MEKK3 PB1 HTS. Alexa488-MEK5 binding to MEKK2 WT; actives lie on both sides. binding response (% of control), % at 10 µM. 5,900 tested, 2.4% active. AID 1892, 2009; in the data active = binding response below about 16% or above about 210%; inactive = in between
MEKK2mut confirm: mutant MEKK2 PB1-MEK5 binding signal retest – biochemical, single concentration, multiplex bead flow cytometry, confirmation. shares compounds with MEKK3 PB1 HTS. Alexa488-MEK5 binding to MEKK2 mutant. percent response, % at 10 µM. 5,900 tested, 2% active; in the data active = percent response mostly above about 71%, no sharp cut-off; inactive = mostly below about 38%;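 also: higher means compound restores mutant binding toward wildtype level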
MEKK3 confirm: MEKK3 wild-type PB1 binding to MEK5, inhibitors, confirmation, biochemical, bead multiplex flow cytometry, single concentration, wildtype; shares compounds with MEKK3 PB1 HTS; Alexa488-MEK5 binding to MEKK3; hits give low values; binding response (% of control), % at 10 µM; 5,900 tested, 1.8% active; AID 1894, 2009;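 active = binding response below 72% of control, or above a set upper limit, though filed actives all read lower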;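 also: 100% = DMSO only wells and 0% = binding blocked by excess unlabeled MEK5; lower values mean stronger disruption of MEK5 binding to MEKK3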
Active calls of the source: *; [ ] = remark or other dose.

For O=C(CCNC(=O)c1ccccc1Cl)NCc1cccnc1 the results were STK33 inh 0, GSK3A inh 0 and GSK3beta inhib 0.
For CC1=C(C(=O)OCC(C)C)C(c2ccccc2Cl)NC(=O)N1C (stereo not given) the results were MEKK2mut PB1 HTS 12, MEKK3 PB1 HTS 105, STK33 inh -3, GSK3A inh 2, MEKK2 WT-MEK5 106 and GSK3beta inhib 1.
For Cc1cc2ccccc2n1CCNC(=O)c1ccccc1 the results were MEKK2mut PB1 HTS -33, MEKK3 PB1 HTS 66*[inhibitor], STK33 inh 1, GSK3A inh -2, MEKK2 WT-MEK5 75, GSK3beta inhib 1, MEKK2wt confirm 30, MEKK2mut confirm -32 and MEKK3 confirm 59*.
`CCOC(=O)c1c(NC(=O)c2ccc(C)cc2)sc2c1CC(C)(C)NC2(C)C` gave MEKK2mut PB1 HTS 30, MEKK3 PB1 HTS 107, STK33 inh 0, GSK3A inh 1, MEKK2 WT-MEK5 138*, GSK3beta inhib 0, MEKK2wt confirm 119, MEKK2mut confirm 11 and MEKK3 confirm 109.
For O=C(CCSCc1cccc(Cl)c1)NCCc1ccc(Cl)cc1 the results were MEKK2mut PB1 HTS 16, MEKK3 PB1 HTS 104, STK33 inh -2, GSK3A inh -1, MEKK2 WT-MEK5 111 and GSK3beta inhib -3.
Screening COc1ccc(/C=C/C2=CC(C)(C)NC(=S)N2)cc1 returned MEKK2mut PB1 HTS -19, MEKK3 PB1 HTS 80, STK33 inh 0, GSK3A inh 1, MEKK2 WT-MEK5 84 and GSK3beta inhib 0.
`CCCN(CC(=O)Nc1cccc(Br)c1)CC(=O)Nc1ccc(F)c(F)c1F` gave MEKK2mut PB1 HTS 31, MEKK3 PB1 HTS 101, STK33 inh 1, GSK3A inh -1, MEKK2 WT-MEK5 154*, GSK3beta inhib 2, MEKK2wt confirm 103, MEKK2mut confirm -3 and MEKK3 confirm 101.
CCCCN(C)c1c(N2CCC(C(=O)OCC)CC2)c(=O)c1=O was read as MEKK2mut PB1 HTS -4, MEKK3 PB1 HTS 85, STK33 inh 0, GSK3A inh -5, MEKK2 WT-MEK5 84 and GSK3beta inhib -1.
Screening O=C(CCC1CCN(C(=O)c2cc(C(F)(F)F)ccc2Cl)CC1)NC1CC1 returned MEKK2mut PB1 HTS 3, MEKK3 PB1 HTS 99, STK33 inh -1, GSK3A inh 0, MEKK2 WT-MEK5 102 and GSK3beta inhib -26.
COc1ccc(Sc2nc3ccccc3n3c(C(F)(F)F)nnc23)cc1 was read as MEKK2mut PB1 HTS -1, MEKK3 PB1 HTS 99, STK33 inh -2, GSK3A inh -2, MEKK2 WT-MEK5 92 and GSK3beta inhib 1.
Screening O=C(O)CC1(CC(=O)Nc2ccc(F)cc2F)CCCCC1 returned MEKK2mut PB1 HTS -2, MEKK3 PB1 HTS 95, STK33 inh 0, GSK3A inh -2, MEKK2 WT-MEK5 94 and GSK3beta inhib 4.
For CCN(CC)S(=O)(=O)c1ccc(C(=O)/C=C/c2ccc(-c3ccc([N+](=O)[O-])cc3)o2)cc1 the results were MEKK2mut PB1 HTS -12, MEKK3 PB1 HTS 87, STK33 inh -1, GSK3A inh 0, MEKK2 WT-MEK5 37*[inhibitor], GSK3beta inhib 1, MEKK2wt confirm 65, MEKK2mut confirm -15 and MEKK3 confirm 85.
Screening Cc1cc(Br)ccc1-n1[nH]c(C)c(C=Nc2cccc3nsnc23)c1=O returned MEKK2mut PB1 HTS -17, MEKK3 PB1 HTS 86, STK33 inh -1, GSK3A inh 4, MEKK2 WT-MEK5 41*[inhibitor], GSK3beta inhib 0, MEKK2wt confirm 88, MEKK2mut confirm -11 and MEKK3 confirm 99.
For Cc1c(CNC2CCC(C)CC2)c(C(=O)O)c(C)n1Cc1ccccc1 (stereo not given) the results were MEKK2mut PB1 HTS 1, MEKK3 PB1 HTS 140*, STK33 inh 0, GSK3A inh -1, MEKK2 WT-MEK5 111, GSK3beta inhib 4, MEKK2wt confirm 109, MEKK2mut confirm 8 and MEKK3 confirm 106.
Screening CCN(C(=O)CN1CC(C)OC(C)C1)c1c(N)n(Cc2ccccc2)c(=O)[nH]c1=O (stereo not given) returned MEKK2mut PB1 HTS -13, MEKK3 PB1 HTS 98, STK33 inh -4, GSK3A inh 1, MEKK2 WT-MEK5 90 and GSK3beta inhib 0.
COc1ccc(/C=N/NC(=O)c2c(-c3ccccc3)noc2C)cc1[N+](=O)[O-] was read as MEKK2mut PB1 HTS 6, MEKK3 PB1 HTS 106, STK33 inh 0, GSK3A inh 0, MEKK2 WT-MEK5 109 and GSK3beta inhib 3.
For CCCCNC(=S)NNC(=O)c1ccncc1 the results were MEKK2mut PB1 HTS -16, MEKK3 PB1 HTS 35*[inhibitor], MEKK2 WT-MEK5 50, GSK3beta inhib 2, MEKK2wt confirm 102, MEKK2mut confirm -2 and MEKK3 confirm 104.
`CCc1onc(C)c1C(=O)O` gave MEKK2mut PB1 HTS 1, MEKK3 PB1 HTS 104, STK33 inh 0, GSK3A inh 2, MEKK2 WT-MEK5 100 and GSK3beta inhib -1.
For Cc1ccc(CNC(=O)CCCn2nc(C)n3ccnc3c2=O)cc1 the results were MEKK2mut PB1 HTS 4, MEKK3 PB1 HTS 102, STK33 inh 0, GSK3A inh -1, MEKK2 WT-MEK5 101 and GSK3beta inhib -1.
Screening O=C(Nc1cccc2ccccc12)NC1Cc2ccccc2C1 returned MEKK2mut PB1 HTS -10, MEKK3 PB1 HTS 73*[inhibitor], STK33 inh -3, GSK3A inh -2, MEKK2 WT-MEK5 82, GSK3beta inhib 1, MEKK2wt confirm 111, MEKK2mut confirm 3 and MEKK3 confirm 98.
